Source: PubChem BioAssay (Sanford-Burnham Center for Chemical Genomics)
STEP inh: inhibitors of human striatal-enriched phosphatase STEP | inhibition, % at 20 µM | recombinant STEP, OMFP fluorogenic substrate, fluorescence | actives 0.25% (n = 360,000) | AID 588621;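 active = inhibition at 20 µM, scaled per plate between control wells, above about 37%, limit read from the data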
Target sequence (P54829 whole entry, looked up): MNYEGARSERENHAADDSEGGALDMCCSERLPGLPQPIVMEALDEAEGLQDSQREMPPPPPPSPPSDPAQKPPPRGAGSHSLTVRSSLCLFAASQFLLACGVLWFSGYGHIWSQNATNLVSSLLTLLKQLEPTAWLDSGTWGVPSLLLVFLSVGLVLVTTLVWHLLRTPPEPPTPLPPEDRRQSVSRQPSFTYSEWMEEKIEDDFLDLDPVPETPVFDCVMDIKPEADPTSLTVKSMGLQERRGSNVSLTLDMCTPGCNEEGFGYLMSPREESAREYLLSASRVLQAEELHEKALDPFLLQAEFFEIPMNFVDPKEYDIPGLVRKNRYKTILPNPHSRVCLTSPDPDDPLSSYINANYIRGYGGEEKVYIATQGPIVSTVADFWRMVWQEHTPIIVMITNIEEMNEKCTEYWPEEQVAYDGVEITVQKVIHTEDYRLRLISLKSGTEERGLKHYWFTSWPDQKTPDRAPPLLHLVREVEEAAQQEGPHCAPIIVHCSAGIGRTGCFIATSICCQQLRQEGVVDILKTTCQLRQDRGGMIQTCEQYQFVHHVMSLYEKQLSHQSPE
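Material: STEP (striatal-enriched tyrosine phosphatase) enzyme, cell-free | Medium: 50 mM Bis-Tris pH 6.0 with 2.5 mM DTT and 0.005% Tween 20 | Read-out: Percent inhibition scaled to no-enzyme and uninhibited-enzyme controls, plate-pattern corrected | Signal: Fluorescence read at 480 nm ex / 540 nm em | Times: 20 min reaction, room temperature, in the dark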
DNMT1 block: DNMT1 (human) enzyme inhibition | inhibition (reported as % activation of signal), % at 10 µM | DNMT1 molecular beacon, Hinp1I cleavage, fluorescence | actives 0.83% (n = 360,000); in the data active = inhibition above about 50%
Scp1 inh: inhibitors of human Scp-1 phosphatase | actives 0.88% (n = 340,000) | AID 493091 | inhibition, % at 20 µM | Recombinant Scp1, phosphopeptide, malachite green phosphate absorbance;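 active = inhibition above about 50% at 20 µM, limit read from the data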
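Test system – truncated SCP-1 phosphatase (76-261aa) · Reagent – Phosphorylated 17-residue peptide substrate · Incubation – 45 min room-temperature reaction, 5 min colour, 30 min stabiliser · Detection – colorimetric phosphate reagent with accelerator and stabiliser, absorbance at 630 nm · Measure – % inhibition at 20 µM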
SUMO1-SIM PPI: modulators of human SUMO1-mediated protein-protein interactions; inhibition, % at 20 µM; SUMO1 binding to a labelled peptide, TR-FRET, 1 h; actives 0.33% (n = 360,000); in the data active = inhibition above about 37%
Target sequence (P63165 whole entry, looked up): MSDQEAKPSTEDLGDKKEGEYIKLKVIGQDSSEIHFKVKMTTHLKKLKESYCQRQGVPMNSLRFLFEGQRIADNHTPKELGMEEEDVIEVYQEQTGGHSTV
LMPTP inh: blocks human LMPTP phosphatase; recombinant LMPTP-A, OMFP fluorogenic substrate, fluorescence intensity; AID 651560; inhibition, % at 20 µM; actives 0.22% (n = 360,000);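 active = compounds that cut the enzyme signal by at least half of the control window in the single-dose screen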
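Test system – LMPTP-A enzyme · Amount – LMPTP-A at 0.625 nM final in the reaction · Buffer or medium – Bis-Tris pH 6.0, DTT, detergent · Reagent – OMFP 400 µM · Doses – single 20 µM dose · Schedule – reaction 50 min, room temperature, dark · Detection – fluorescence intensity of OMFP turnover product · Evaluation – percent inhibition versus substrate-only and uninhibited controls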
Beacon interf DR: shows spectral interference in the DNMT1 beacon assay | shares compounds with DNMT1 block | molecular beacon fluorescence, spectral interference counter-screen | 200 tested, under 10 active | IC50, µM; call rule not given here
DNMT1 inh conf: DNMT1 inhibition confirmation, single concentration; AID 602385; DNMT1 molecular beacon HinP1I cleavage, fluorescence; shares compounds with DNMT1 block; actives 8% (n = 2,300); inhibition, % at 10 µM;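 active = average inhibition of at least 30% in the single-concentration confirmation test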
Beacon interf: shows spectral interference in the DNMT1 beacon assay | actives 1% (n = 2,300) | AID 602387 | activation (fluorescence interference), % at 10 µM | DNMT1 molecular beacon spectral interference counterscreen, fluorescence 485/520 | shares compounds with DNMT1 block;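 active = activation of at least 30% at 10 µM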;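 note: DNMT1 catalytic domain with a HinP1I cleavage step and a FAM/dabcyl DNA beacon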
Of the large screens only hits and unclear results are named; the others gave an inactive call (follow-up assays come after a bar, where shown). In the library only some 1.7% were active in any assay of this set; here they are far more common.

Cn1nc(CC(=O)NC2CCCCCCCCCCC2)c2ccccc2c1=O	DNMT1 block 69.1 | DNMT1 inh conf inactive | Beacon interf inactive
O=C(O)/C(=C\c1ccc(Cl)c([N+](=O)[O-])c1)c1ccc(S(=O)(=O)N2CCCCC2)s1	none
COc1cc(/C=C2\CCCc3c2nc2ccccc2c3C(=O)O)cc(Br)c1O	none
COc1ccc(-c2ccc3sc4ccccc4c(=O)c3c2)cn1	DNMT1 block 56 | DNMT1 inh conf inactive | Beacon interf inactive
Cc1cc(C)cc(Nc2nc(-c3ccc(S(=O)(=O)N4CCCC4)cc3)cs2)c1	DNMT1 block 97 | DNMT1 inh conf inactive | Beacon interf inactive
O=C1CC(c2ccco2)CC(O)=C1C=Nc1cc(Cl)ccc1O (stereo not drawn)	DNMT1 block 89, Scp1 inh 72 | DNMT1 inh conf inactive | Beacon interf inactive
O=C(O)C/C(=C\c1cc(Cl)c2c(c1)OCO2)c1nc2ccccc2s1	DNMT1 block 53 | DNMT1 inh conf inactive | Beacon interf inactive
O=C(O)c1ccc(-n2cccc2/C=C2/SC(=O)N(CC(=O)N3CCCC3)C2=O)cc1	STEP inh 93, DNMT1 block 91, Scp1 inh 76, SUMO1-SIM PPI 81 | Beacon interf DR inactive | DNMT1 inh conf 81 | Beacon interf inactive
COc1ccc(F)cc1S(=O)(=O)N1CCc2ccccc2C1	none (no result: Scp1 inh)
O=C(O)c1ccc(-n2cccc2/C=C2/NC(=O)N(c3ccccc3)C2=O)cc1	STEP inh 73, DNMT1 block 93, Scp1 inh 89, SUMO1-SIM PPI 89 | Beacon interf DR inactive | DNMT1 inh conf 83 | Beacon interf inactive
COc1ccccc1OCCSc1nc2ccccc2n1CC(=O)O	DNMT1 block 80 (no result: Scp1 inh) | DNMT1 inh conf inactive | Beacon interf inactive
CC1(C)NC(=O)N(CC(=O)OCC(=O)Nc2cccc(S(N)(=O)=O)c2)C1=O	none
Cc1[nH][nH]c(=O)c1C(c1ccc(-c2ccccc2C(=O)O)o1)c1c(C)[nH][nH]c1=O	DNMT1 block 75 | DNMT1 inh conf inactive | Beacon interf inactive
Cc1ccc(OCC(=O)Nc2nnc(S(=O)(=O)N3CCC(C)CC3)s2)cc1	DNMT1 block 58 | DNMT1 inh conf inactive | Beacon interf inactive
CCC(=O)NN1CCN(c2ccncc2S(=O)(=O)N2CCCCC2)CC1	none
O=C(C1COc2ccccc2O1)N1CCc2ccccc21 (stereo not drawn)	DNMT1 block 58, Scp1 inh 74 | DNMT1 inh conf inactive | Beacon interf inactive
CN(C)CCOc1nc(-c2ccccc2)nc2c1oc1ccccc12	DNMT1 block 65 | Beacon interf DR inactive | DNMT1 inh conf 57 | Beacon interf inactive
Cc1ccc(S(=O)(=O)N2CC(O)CC2C(=O)O)cc1 (stereo not drawn)	none
CC(=O)NCCC(=O)Nc1cccc(S(=O)(=O)N(C)c2ccccc2)c1	DNMT1 block 56 | DNMT1 inh conf inactive | Beacon interf inactive
CC1(c2nnnn2-c2ccc3c(c2)OCCO3)CCC(=O)N1CCc1c[nH]c2ccccc12 (stereo not drawn)	none (no result: STEP inh, DNMT1 block, Scp1 inh)
COc1ccc(CNC(=O)CN2C(=O)NC3(CCCCCC3)C2=O)cc1OC	none
Cc1cccc(NC(=O)CSc2ccc(-c3ccco3)nn2)c1	none
C/C(=N/NC(=O)CSc1nc2ccccc2s1)c1ccncc1	none
O=C(N/N=C/c1cc(Cl)cc([N+](=O)[O-])c1O)NC12CC3CC(CC(C3)C1)C2	DNMT1 block 72, LMPTP inh 78 | DNMT1 inh conf inactive | Beacon interf inactive
COc1ccc2nc(N3C(=O)/C(=C/c4ccc(Cl)cc4)NC3=S)sc2c1	DNMT1 block 99.8 | DNMT1 inh conf inactive | Beacon interf inactive
Cc1c(C(N)=O)sc2ncn(CC(=O)OC(C)C)c(=O)c12	DNMT1 block 78 | DNMT1 inh conf inactive | Beacon interf inactive
COc1ccccc1-n1c(SCC(=O)NCc2ccc3c(c2)OCO3)nc2cc([N+](=O)[O-])ccc21	DNMT1 block 90 | DNMT1 inh conf inactive | Beacon interf inactive
C=C(C)[C@@H]1CCC2(C(=O)O)CC[C@]3(C)[C@H](CC[C@@H]4[C@@]5(C)CCC(=O)C(C)(C)[C@@H]5CC[C@]43C)[C@@H]12 (stereo partly drawn)	DNMT1 block 55 | DNMT1 inh conf inactive | Beacon interf inactive
COc1ccc(OC)c(C(=O)CN2CCN(S(=O)(=O)c3ccc(Br)cc3)CC2)c1	none
O=C(CSc1nnc(NC2CCCCC2)s1)Nc1ccc2c(c1)C(=O)c1ccccc1C2=O	none
CCc1cccc(NC(=O)C2CCCN2S(=O)(=O)c2ccc3c(c2)n(C)c(=O)c(=O)n3C)c1 (stereo not drawn)	none
COc1cc(NS(=O)(=O)c2ccc(NC(=S)NC(C)=O)cc2)nc(OC)n1	DNMT1 block 54 | DNMT1 inh conf inactive | Beacon interf inactive
O=[N+]([O-])c1ccc(NN=Cc2cccc([N+](=O)[O-])c2)cc1	DNMT1 block 72 | DNMT1 inh conf inactive | Beacon interf inactive
Cn1c(=O)c2cc(NC(=O)NCc3ccc(Cl)cc3Cl)ccc2n1Cc1ccc(F)cc1	none (no result: Scp1 inh)
Nc1c(C(=O)N/N=C/c2ccc(OCc3ccccc3)cc2)cnn1-c1ccccc1	DNMT1 block 51, LMPTP inh 50 | DNMT1 inh conf inactive | Beacon interf inactive
Oc1cccc2cc3cccc(O)c3c(O)c12	DNMT1 block 87 | Beacon interf DR inactive | DNMT1 inh conf 77 | Beacon interf inactive
COc1ccc(C(=O)Nc2c(N)nc(SCC(=O)NCC3CCCO3)[nH]c2=O)cc1 (stereo not drawn)	none
CCOC(=O)c1ccc2ncc(C(=O)OCC)c(NCCN(C)C)c2c1	none
NC(=N\N=Cc1ccccc1)/C(N)=N/N=Cc1ccccc1	none
O=C(O)c1cccc2cc(-c3ccccc3)oc(=O)c12	none
CCCCCCC(=O)Nc1ccc(C(=O)N/N=C/c2cccnc2)cc1	none
COc1ccc(CN2CCNC(=O)C2CC(=O)NCCCC2CCCC2)c(C)c1C (stereo not drawn)	none
COc1ccccc1CNC(=O)COC(=O)c1cc(C)nc2ccccc12	none
Cc1cc(C)c(C(CC(=O)c2cccs2)C(C#N)C#N)c(C)c1 (stereo not drawn)	none
CN1CCN(C(=O)CSc2ccc(C(F)(F)F)cc2[N+](=O)[O-])CC1	none
